Test results taken from ChEMBL document CHEMBL4765286, “Identification and development of non-cytotoxic cell death modulators: Impact of sartans and derivatives on PPARγ activation and on growth of imatinib-resistant chronic myelogenous leukemia cells” (Eur J Med Chem, 2020).
Activity calls are given as the source filed them. The calls are words filed in the database; no cut-off is given here.

What was measured:
COS-7 [1] = experiment: Cytotoxicity against African green monkey COS7 cells assessed as effect on metabolic activity at 10 uM measured after 72 hrs by MTT assay; type: ADME, cell-based; details: chlorocebus aethiops, cos-7, 72 h
Procedure, shortened: (§1)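 COS-7 cells seeded at 2×10^3 per well in triplicate, grown 24 h, then exposed to test agent or DMSO vehicle (final DMSO ≤0.1%) for 72 h. Metabolic activity read with a modified MTT (EZ4U) kit. Background from FCS-containing medium plus substrate subtracted. Expressed relative to vehicle control set to 100%. Mean +SD of ≥3 independent experiments.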

COS-7 [2] = experiment: Cytotoxicity against African green monkey COS7 cells assessed as effect on metabolic activity at 20 uM measured after 72 hrs by MTT assay; type: ADME, cell-based; details: chlorocebus aethiops, cos-7, 72 h; procedure, shortened: as §1
[3] = Modulation of cell death in imatinib-resistant human K562 cells assessed by increase in imatinib-mediated cell death in presence of presence of imatinib measured after 72 hrs by Propidium iodide stain based FACS assay (reference value: 17%); type: functional
[4] = Cytotoxicity against human HS5 cells assessed as cell death at 10 uM measured after 72 hrs by Propidium iodide stain based FACS analysis; details: hs5, 72 h
Procedure, shortened: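 HS-5 cells seeded at 0.5×10^5 per well and treated with compound or DMSO vehicle (final DMSO ≤0.1%) for 72 h. Harvested cells stained with PI/Triton-X100 for 2 h at 4 °C. Dead cells were counted by flow cytometry as nuclei in the sub-G1 window. Mean +SEM of ≥3 independent experiments.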

[5] = target: T1, Signal transducer and activator of transcription 5A (Homo sapiens) (UniProt P42229); experiment: Inhibition of STAT5 in imatinib-resistant human K562 cells assessed as effect on STAT5 expression in presence of imatinib at 10 uM measured after 6 hrs by Western blot assay; type: cell-based
T1 sequence (whole entry): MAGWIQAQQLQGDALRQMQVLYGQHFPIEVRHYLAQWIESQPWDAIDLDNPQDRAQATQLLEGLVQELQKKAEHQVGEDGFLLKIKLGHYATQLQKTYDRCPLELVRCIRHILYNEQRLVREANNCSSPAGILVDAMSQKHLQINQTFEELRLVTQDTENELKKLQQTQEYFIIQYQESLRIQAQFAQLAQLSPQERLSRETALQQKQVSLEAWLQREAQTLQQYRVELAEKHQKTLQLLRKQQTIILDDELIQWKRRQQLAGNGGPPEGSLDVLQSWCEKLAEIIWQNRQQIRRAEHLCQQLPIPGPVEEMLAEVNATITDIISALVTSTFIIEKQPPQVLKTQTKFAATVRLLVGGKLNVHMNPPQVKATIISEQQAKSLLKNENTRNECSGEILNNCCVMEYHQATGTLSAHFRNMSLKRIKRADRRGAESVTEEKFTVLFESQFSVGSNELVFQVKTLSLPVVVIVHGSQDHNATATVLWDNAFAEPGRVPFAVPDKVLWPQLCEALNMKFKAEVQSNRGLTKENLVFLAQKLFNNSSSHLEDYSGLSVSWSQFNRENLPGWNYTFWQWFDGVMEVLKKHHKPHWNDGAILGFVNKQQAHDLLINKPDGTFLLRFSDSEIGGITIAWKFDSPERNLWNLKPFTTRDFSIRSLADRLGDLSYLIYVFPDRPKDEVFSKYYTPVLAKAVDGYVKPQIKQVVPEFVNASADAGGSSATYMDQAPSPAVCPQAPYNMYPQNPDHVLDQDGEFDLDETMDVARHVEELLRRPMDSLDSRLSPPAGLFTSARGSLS

[6] = target: T1, Signal transducer and activator of transcription 5A (Homo sapiens); experiment: Inhibition of STAT5 phosphorylation in imatinib-resistant human K562 cells in presence of imatinib at 10 uM measured after 6 hrs by Western blot assay; type: cell-based
Procedure, shortened: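 K562-resistant cells (a doxorubicin-resistant K562 subclone, KD225) kept in RPMI 1640 with 10% FCS. Cells received 1 µM imatinib alone or with 10 µM compound for 6 h. Immunoblots were probed for STAT5 and for pSTAT5 (Tyr694/699), with GAPDH as loading control, and developed by ECL. Densitometry was normalised to the imatinib-only control set to 100%.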

[7] = Modulation of cell death in imatinib-resistant human K562 cells assessed by increase in imatinib-mediated cell death in presence of presence of imatinib at 2.5 uM measured after 72 hrs by Propidium iodide stain based FACS assay (reference value: 17%); type: functional
[8] = target: T2, Peroxisome proliferator-activated receptor gamma (Homo sapiens, UniProt P37231); experiment: Agonist activity at human PPARgammaDEF receptor expressed in african green monkey COS7 cells transfected with pGal5-TK-pGL3/pRenilla-CMV assessed as intrinsic activity measured after 39 hrs by dual luciferase reporter assay; type: cell-based
T2 sequence (P37231 whole entry): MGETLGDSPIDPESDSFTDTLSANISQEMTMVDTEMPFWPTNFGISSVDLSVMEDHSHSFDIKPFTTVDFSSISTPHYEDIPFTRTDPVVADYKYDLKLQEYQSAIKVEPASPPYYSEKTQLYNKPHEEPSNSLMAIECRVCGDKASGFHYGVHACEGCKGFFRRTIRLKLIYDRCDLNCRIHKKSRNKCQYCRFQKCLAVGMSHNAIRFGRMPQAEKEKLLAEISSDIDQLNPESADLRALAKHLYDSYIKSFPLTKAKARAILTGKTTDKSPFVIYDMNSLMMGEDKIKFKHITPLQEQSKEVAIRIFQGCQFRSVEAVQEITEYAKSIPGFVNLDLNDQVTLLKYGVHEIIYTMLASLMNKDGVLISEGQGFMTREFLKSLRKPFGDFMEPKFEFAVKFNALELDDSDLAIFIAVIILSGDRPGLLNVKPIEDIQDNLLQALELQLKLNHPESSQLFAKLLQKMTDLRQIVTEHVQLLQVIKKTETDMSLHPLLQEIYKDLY

With `CCCc1nc2c(C(=O)O)cccc2n1Cc1ccc(-c2ccccc2C(=O)O)cc1` the Activity (COS-7 [1]) was “Non-Toxic”, the Activity (COS-7 [2]) was “Non-Toxic” and the Activity [3] was 12%. The Activity [4] was “Non-Toxic”, the inhibition [5] was “inactive” and the inhibition [6] was “inactive”.
With `CCCc1nc2c(C)cc(-c3nc4ccccc4n3C)cc2n1Cc1ccc(-c2ccccc2C(=O)O)cc1` [TELMISARTAN] the Activity (COS-7 [1]) was “Non-Toxic”, the Activity (COS-7 [2]) was “Non-Toxic” and the Activity [3] was 63%. For the same compound, the Activity [4] was “Non-Toxic”, the inhibition [5] was “inactive” and the inhibition [6] was “Active”.
With `CCCc1nc(C(C)(C)O)c(C(=O)O)n1Cc1ccc(-c2ccccc2-c2nnn[nH]2)cc1` [OLMESARTAN] the Activity (COS-7 [1]) was “Non-Toxic”, the Activity (COS-7 [2]) was “Non-Toxic” and the Activity [4] was “Non-Toxic”.
In the case of `CCCc1nc2cccc(C(=O)OC)c2n1Cc1ccc(-c2ccccc2C(=O)OC)cc1`, the Activity (COS-7 [1]) is reported as “Non-Toxic”, the Activity (COS-7 [2]) is reported as “Non-Toxic” and the Activity [3] is reported as 83%. For the same compound, the Activity [7] was 50%, the Activity [4] was “Non-Toxic” and the inhibition [5] was “inactive”. For the same compound, the inhibition [6] was “Active”.
With `CCCCc1nc(Cl)c(CO)n1Cc1ccc(-c2ccccc2-c2nn[nH]n2)cc1` [LOSARTAN] the Activity (COS-7 [1]) was “Non-Toxic”, the Activity (COS-7 [2]) was “Non-Toxic” and the Activity [4] was “Non-Toxic”.
In the case of `CCCc1nc2c(C)cc(-c3nc4ccccc4n3C)cc2n1Cc1ccc(-c2ccccc2C(N)=O)cc1`, the EC50 [8] is reported as 9.1 µM, the Activity (COS-7 [1]) is reported as “Non-Toxic” and the Activity (COS-7 [2]) is reported as “Non-Toxic”. For the same compound, the Activity [3] was 89%, the Activity [7] was 50% and the Activity [4] was “Non-Toxic”. The inhibition [5] was “inactive” and the inhibition [6] was “Active”.
For `CCCc1nc2c(C(=O)O)cccc2n1Cc1ccc(-c2ccccc2C(=O)OC)cc1`, the Activity (COS-7 [1]) was “Non-Toxic”, the Activity (COS-7 [2]) was “Non-Toxic” and the Activity [3] was 56%. For the same compound, the Activity [4] was “Non-Toxic”, the inhibition [5] was “inactive” and the inhibition [6] was “Active”.
In the case of `CCOc1nc2cccc(C(=O)OC(C)OC(=O)OC3CCCCC3)c2n1Cc1ccc(-c2ccccc2-c2nnn[nH]2)cc1` (centres undefined) [CANDESARTAN CILEXETIL], the Activity (COS-7 [1]) is reported as “Non-Toxic”, the Activity (COS-7 [2]) is reported as “Non-Toxic” and the Activity [4] is reported as “Non-Toxic”.
With `CCCc1nc(C(C)(C)O)c(C(=O)OCc2oc(=O)oc2C)n1Cc1ccc(-c2ccccc2-c2nnn[nH]2)cc1` [OLMESARTAN MEDOXOMIL] the Activity (COS-7 [1]) was “Non-Toxic”, the Activity (COS-7 [2]) was “Non-Toxic” and the Activity [4] was “Non-Toxic”.
For `CCc1ccc(CCOc2ccc(CC3SC(=O)NC3=O)cc2)nc1` (centres undefined) [PIOGLITAZONE], the Activity (COS-7 [1]) was “Non-Toxic”, the Activity (COS-7 [2]) was “Non-Toxic” and the Activity [4] was “Non-Toxic”.
With `CCOc1nc2cccc(C(=O)O)c2n1Cc1ccc(-c2ccccc2-c2nnn[nH]2)cc1` [CANDESARTAN] the Activity (COS-7 [1]) was “Non-Toxic”, the Activity (COS-7 [2]) was “Non-Toxic” and the Activity [3] was 42%. The Activity [4] was “Non-Toxic”.
In the case of `CCCCC1=NC2(CCCC2)C(=O)N1Cc1ccc(-c2ccccc2-c2nnn[nH]2)cc1` [IRBESARTAN], the Activity (COS-7 [1]) is reported as “Non-Toxic”, the Activity (COS-7 [2]) is reported as “Non-Toxic” and the Activity [3] is reported as 31%. The Activity [4] was “Non-Toxic”.
In the case of `CCCc1nc2cccc(C(=O)O)c2n1Cc1ccc(-c2ccccc2C(=O)O)cc1`, the Activity (COS-7 [1]) is reported as “Non-Toxic”, the Activity (COS-7 [2]) is reported as “Non-Toxic” and the Activity [3] is reported as 12%. For the same compound, the Activity [4] was “Non-Toxic”, the inhibition [5] was “inactive” and the inhibition [6] was “inactive”.
For `CCCc1nc2c(C(=O)OC)cccc2n1Cc1ccc(-c2ccccc2C(=O)OC)cc1`, the Activity (COS-7 [1]) was “Non-Toxic”, the Activity (COS-7 [2]) was 20% and the Activity [3] was 83%. The Activity [7] was 50%, the Activity [4] was “Non-Toxic” and the inhibition [5] was “inactive”. The inhibition [6] was “Active”.
